Measurements taken from ChEMBL document CHEMBL1811908, “Design of HIV-1 integrase inhibitors targeting the catalytic domain as well as its interaction with LEDGF/p75: a scaffold hopping approach using salicylate and catechol groups” (Bioorg Med Chem, 2011).

How the values were obtained:
[1] = (§1) Cytotoxicity against human NCI-H630 cells after 72 hrs by MTT assay; assay type: cell-based; details: NCI-H630 cells
Summary of the method: (§2)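 H630 colon cancer cells seeded, attached overnight, then continuously exposed to compound (DMSO stocks) for 72 h. MTT added to 0.5 mg/mL final, 4 h at 37°C; supernatant removed, DMSO added, absorbance read at 570 nm. IC50 taken from plot of log concentration versus percentage of cells killed.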

[2] = Inhibition of HIV1 His6-tagged integrase-LEDGF/p75 interaction after 30 mins by AlphaScreen assay
Summary of the method: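 His6-tagged IN (300 nM final) preincubated with compound (0.1–100 μM) 30 min at 4°C in 25 mM Tris-HCl pH 7.4, 150 mM NaCl, 1 mM MgCl2, 0.01% Tween-20, 0.1% BSA; 100 nM Flag-LEDGF/p75 added, 1 h at 4°C. Ni-chelate acceptor and anti-Flag donor beads (20 μg/ml each) added, 1 h at 30°C; AlphaScreen emission read.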

[3] = target: T1, Human immunodeficiency virus type 1 integrase (Human immunodeficiency virus 1, UniProt Q7ZJM1); experiment: Inhibition of wild-type HIV1 integrase 3'-processing activity using [32P]-5'-end-labeled 5'-GTGTGGAAAATCTCTAGCAGT-3' as substrate after 1 hr
T1 sequence (Q7ZJM1 whole entry): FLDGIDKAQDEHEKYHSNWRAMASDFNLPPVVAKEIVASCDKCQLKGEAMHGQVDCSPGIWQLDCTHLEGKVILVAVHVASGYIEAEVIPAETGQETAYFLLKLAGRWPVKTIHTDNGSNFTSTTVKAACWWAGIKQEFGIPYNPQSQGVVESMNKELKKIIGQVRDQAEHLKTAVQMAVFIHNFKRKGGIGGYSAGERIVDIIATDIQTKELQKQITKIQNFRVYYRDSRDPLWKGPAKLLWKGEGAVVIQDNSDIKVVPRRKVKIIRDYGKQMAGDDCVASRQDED

[4] = target: T1, Human immunodeficiency virus type 1 integrase; experiment: Inhibition of wild-type HIV1 integrase strand transfer activity using [32P]-5'-end-labeled 5'-GTGTGGAAAATCTCTAGCAGT-3' as substrate after 1 hr
NCI-H630 = experiment: as §1; assay type: cell-based; details: nci-h630, 72 h; summary of the method: as §2

SMILES	CC50 at 72 h [1]	IC50 [2]	IC50 [3]	IC50 [4]	CC50 (NCI-H630)
CNS(=O)(=O)c1cc(O)c(O)c(C(=O)NCc2ccc(F)cc2)c1	> 40 µM	> 100 µM	> 100 µM	44 µM	–
O=C(O)c1ccc(OCc2ccc(F)cc2)cc1O	> 40 µM	–	> 100 µM	> 100 µM	–
O=C(NCc1cccs1)c1cc(S(=O)(=O)N2CCCCC2)cc(O)c1O	> 40 µM	> 50 µM	> 100 µM	44 µM	–
O=C(NCc1ccco1)c1cc(S(=O)(=O)N2CCCCC2)cc(O)c1O	–	> 100 µM	> 100 µM	13 µM	33 µM
CNC(=O)Cc1ccccc1CNC(=O)c1cccc(O)c1O	> 40 µM	> 100 µM	> 100 µM	56 µM	–
O=C(Nc1ccc2[nH]ccc2c1)c1cccc(O)c1O	> 40 µM	88 µM	> 100 µM	58 µM	–
O=C(O)c1cc(OCc2ccc(F)cc2)ccc1O	> 40 µM	–	> 100 µM	> 100 µM	–
O=C(NCc1ccc(F)cc1)c1cc(S(=O)(=O)N2CCCCC2)cc(O)c1O	–	–	200 µM	5 µM	13 µM
O=C(NO)c1c(O)cccc1OCc1ccc(F)cc1	–	–	> 100 µM	97 µM	–
COc1cc(S(=O)(=O)N2CCCCC2)cc(C(=O)NCc2ccco2)c1O	> 25 µM	13 µM	> 100 µM	> 100 µM	–
O=C(NCc1cccs1)c1cccc(O)c1O	> 40 µM	95 µM	83 µM	12 µM	–
O=C(NCc1ccc(F)c(F)c1)c1cccc(O)c1O	> 40 µM	56 µM	> 100 µM	23 µM	–
Nc1cccc(C(=O)NCc2ccco2)c1O	> 25 µM	51 µM	> 100 µM	> 100 µM	–
O=C(NCc1ccc2[nH]ccc2c1)c1cccc(O)c1O	> 40 µM	45 µM	–	–	–
CC(=O)Nc1cc(O)c(O)c(C(=O)NCc2ccc(F)cc2)c1	< 10 µM	> 100 µM	55 µM	14 µM	–
O=C(O)c1cccc(OCc2ccc3ccccc3c2)c1O	> 40 µM	–	> 100 µM	140 µM	–
O=C(NCc1ccc(C(F)(F)F)cc1)c1cc(S(=O)(=O)N2CCCCC2)cc(O)c1O	–	> 100 µM	89 µM	11 µM	31 µM
CC(C)(C)NS(=O)(=O)c1cc(O)c(O)c(C(=O)NCc2ccc(F)cc2)c1	> 10 µM	100 µM	70 µM	8 µM	–
O=C(O)c1cccc(OCc2ccccc2)c1O	> 40 µM	–	> 100 µM	> 100 µM	–
CS(=O)(=O)Nc1cc(O)c(O)c(C(=O)NCc2ccc(F)cc2)c1	–	100 µM	> 100 µM	34 µM	–
N#Cc1cc(O)c(O)c(C(=O)NCc2ccc(F)cc2)c1	> 10 µM	–	75 µM	22 µM	–

SMILES	CC50 at 72 h [1]	IC50 [2]	IC50 [3]	IC50 [4]	CC50 (NCI-H630)
O=C(O)c1cccc(OCc2ccc(F)cc2)c1O	> 40 µM	–	> 100 µM	> 100 µM	–
O=C(NCc1ccc(F)cc1)c1cccc(O)c1O	> 40 µM	> 100 µM	100 µM	35 µM	–
O=C(NCc1cccc2ccccc12)c1cccc(O)c1O	–	34 µM	> 100 µM	26 µM	21 µM
O=C(NCc1ccco1)c1cccc(O)c1O	> 40 µM	89 µM	90 µM	15 µM	–
O=C(O)c1cc(OCc2ccccc2)ccc1O	> 40 µM	–	> 100 µM	> 100 µM	–
CN(C)Cc1ccc(C(=O)NCc2ccc(F)cc2)c(O)c1O	> 10 µM	> 50 µM	> 100 µM	20 µM	–
O=C(O)c1c(O)cccc1OCc1ccc(F)cc1	> 40 µM	–	> 100 µM	> 100 µM	–
O=C(NCC1CCCCC1)c1cccc(O)c1O	–	> 100 µM	> 100 µM	18 µM	21 µM
O=C(NCCc1c[nH]c2ccccc12)c1cccc(O)c1O	–	63 µM	100 µM	100 µM	15 µM
O=C(O)c1c(O)cccc1OCc1ccc2ccccc2c1	> 40 µM	–	> 100 µM	186 µM	–
O=C(NCc1ccc(F)cc1)c1cccc(OCc2ccccc2)c1O	> 40 µM	–	> 333 µM	111 µM	–
O=C(O)c1ccc(OCc2ccccc2)cc1O	> 40 µM	–	> 100 µM	> 100 µM	–
O=C(NCC1CCCCC1)c1cc(S(=O)(=O)N2CCCCC2)cc(O)c1O	> 40 µM	8 µM	53 µM	19 µM	–
CN(C)Cc1ccc(C(=O)NCc2ccco2)c(O)c1O	–	> 50 µM	> 100 µM	39 µM	7 µM
O=C(NO)c1cccc(OCc2ccc(F)cc2)c1O	–	–	> 100 µM	> 100 µM	–
O=C(NCc1ccc(-c2cccs2)cc1)c1cccc(O)c1O	–	> 100 µM	> 100 µM	21 µM	15 µM
CNC(=O)c1cc(F)ccc1CNC(=O)c1cccc(O)c1O	> 40 µM	> 100 µM	> 100 µM	100 µM	–
O=C(NC1CCCCC1)c1cccc(O)c1O	> 40 µM	> 100 µM	> 100 µM	> 100 µM	–
O=C(NO)c1ccc(OCc2ccc(F)cc2)cc1O	–	–	> 100 µM	100 µM	–
O=C(NO)c1cc(OCc2ccc(F)cc2)ccc1O	–	–	> 100 µM	85 µM	–
O=C(NC1CCNCC1)c1cccc(O)c1O	> 10 µM	> 100 µM	> 100 µM	> 100 µM	–
